Results from article PMC2773842 (Cellular and Molecular Life Sciences: CMLS, 2006).

Tests used:
[1] = target: T1, chip-bound C-peptide (Homo sapiens, UniProt P01308); assay: SPR binding of C-peptide in solution to chip-bound C-peptide
T1 sequence (P01308 57-87 limits assumed): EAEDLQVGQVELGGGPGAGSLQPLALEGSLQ
Method in brief: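 Peptide was immobilised on the sensor chip by surface thiol coupling via the C-terminus (up to 5000 RU) or amine coupling via the N-terminus (up to 1000 RU). The same peptide was run as analyte at 20 µl/min, diluted from a 600 µM stock in H2O/HCl pH 5. Running buffers spanned pH 3–7 (citrate, bis-Tris or Tris/HCl, 10 mM) with 100 mM NaCl and 0.005% SP20.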

[2] = target: insulin-insulin interactions (chip-bound insulin) (Homo sapiens, UniProt P01308); assay type: binding; details: peptide mixed with insulin analyte
Chain of insulin-insulin interactions (chip-bound insulin) (P01308 25-54 limits assumed): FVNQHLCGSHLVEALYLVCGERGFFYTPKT
Chain of insulin-insulin interactions (chip-bound insulin) (P01308 90-110 limits assumed): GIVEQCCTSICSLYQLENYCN
Method in brief: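 Biacore SPR with insulin immobilized either C-terminally (surface thiol coupling, up to 5000 RU) or N-terminally (amine coupling, up to 1000 RU). Test peptide was premixed with insulin analyte at 1, 5, 10 and 20 µM and flowed at 20 µl/min. Running buffer was 10 mM Na citrate pH 5 with 100 mM NaCl and 0.005% SP20. Curves are averages of three runs after blank subtraction.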

[3] = target: insulin hexamer (Homo sapiens, UniProt P01308); assay: ESI-MS analysis of insulin oligomer states in insulin/C-peptide mixtures
Chain of insulin hexamer (P01308 25-54 limits assumed): as the sequence (P01308 25-54 limits assumed) above

With C-peptide the “binding of C-peptide in solution to chip-bound C-peptide” value [1] was “no evidence for such binding”, the “effect on rate of dissociation in insulin-insulin SPR” value [2] was “slightly reduce the rate of dissociation” and the “effects on insulin in ESI-MS compared with scrambled C-peptide” value ([3]; at low peptide concentrations) was “slightly more effects on insulin than scrambled C-peptide”. For the same substance, the “insulin hexamer signals in ESI mass spectra” value ([3]; nano-ESI-MS, pH 5, insulin 30 µM and C-peptide 30 µM (1:1)) was “markedly decreased from their level in insulin solutions to an absence in insulin-C-peptide mixtures”.
